Measured values from paper PMC12849484 (Microbial Cell Factories, 2025).

Key:
[1] = test system: Synechocystis sp. PCC 6803; test: Growth curves; assay type: cell-based; conditions: OD730 over 72 h, triplicates
Procedure, shortened: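 Synechocystis subcultures in BG11 (10 mL, starting OD730 0.2) were pre-incubated 23 h, then given test conjugate from a 1 mM water stock to final 2, 4, 6, 8 or 10 µM. Controls were untreated cells and 10 µM non-specific CPP-PNA. Hour 0 was 1 h after addition. OD730 was followed over time; triplicates, mean ± SD.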

[2] = test system: D-lactate-pyruvate pathway in Synechocystis sp. PCC 6803 cells; test: LC-MS quantification of intracellular pyruvate and surrounding metabolites; assay type: cell-based; conditions: 10 µM, normalized to WT
Procedure, shortened: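 Cells were exposed to test conjugate at final 10 µM, with untreated wild-type and Δddh strain as comparators, and sampled at 24 and 48 h. For each sample, 8 mL culture was membrane-filtered (0.2 µm) and extracted; the aqueous phase was dried and analysed by LC-MS against 1–100 µg/mL standards. Values were normalized to untreated wild-type; ≥3 replicates; ANOVA.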

Sequence: CTCATAGATC [CPP-ncPNA]
- growth inhibition at 10 µM [1]: no growth inhibition

Sequence: TTCATGACGA [CPP-Syn6803ddh]
- D-lactate level at 24 h ([2]; 24 h, N = 3): consistently low
- change in acetyl-CoA concentration ([2]; 24 h, N = 3): minimal or no changes
- change in malate concentration ([2]; 24 h, N = 3): minimal or no changes
- change in phosphoenolpyruvate (PEP) concentration ([2]; 24 h, N = 3): minimal or no changes
- increase in pyruvate compared to untreated wild-type ([2]; 24 h, N = 3): 2.5 fold
- increase in D-lactate accumulation compared to wild-type ([2]; 48 h post-treatment, at least three replicates): 3 fold
